Here are results for 19 molecules from PubChem BioAssay.

Some of the results follow. Inconclusive results are not listed. Values without a mark were called inactive. Activity calls are given as the source filed them.

For test [1], the target named is Solute carrier family 12 member 5 (Homo sapiens) (UniProt Q9H2X9). Nature of the test: retest of KCC2 transport modulators without sodium – cell-based, HEK293 KCC2, thallium flux, secondary assay, confirmation (AID 1713;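 active means thallium flux slope above the same plate's solvent-only control mean plus 3 SD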). The conditions noted are these: FluoZin2 fluorescence, at 10 µM, active compounds read high. The procedure, abridged: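 System: HEK cells expressing human KCC2 cotransporter; Buffer or medium: Na-free NMDG-Cl buffer; Also added: thallium sulfate stimulus buffer at pH 7.3; Dosing: 10 µM single dose, 0.1% DMSO; Timing: 48 min dye loading; Measured by: kinetic FluoZin2 fluorescence at 1 Hz, ex 480/em 540 nm; Read-out: baseline-normalized fluorescence slope, 10–20 s post-Tl+.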
Solute carrier family 12 member 5 (Homo sapiens), sequence (Q9H2X9 whole entry, looked up): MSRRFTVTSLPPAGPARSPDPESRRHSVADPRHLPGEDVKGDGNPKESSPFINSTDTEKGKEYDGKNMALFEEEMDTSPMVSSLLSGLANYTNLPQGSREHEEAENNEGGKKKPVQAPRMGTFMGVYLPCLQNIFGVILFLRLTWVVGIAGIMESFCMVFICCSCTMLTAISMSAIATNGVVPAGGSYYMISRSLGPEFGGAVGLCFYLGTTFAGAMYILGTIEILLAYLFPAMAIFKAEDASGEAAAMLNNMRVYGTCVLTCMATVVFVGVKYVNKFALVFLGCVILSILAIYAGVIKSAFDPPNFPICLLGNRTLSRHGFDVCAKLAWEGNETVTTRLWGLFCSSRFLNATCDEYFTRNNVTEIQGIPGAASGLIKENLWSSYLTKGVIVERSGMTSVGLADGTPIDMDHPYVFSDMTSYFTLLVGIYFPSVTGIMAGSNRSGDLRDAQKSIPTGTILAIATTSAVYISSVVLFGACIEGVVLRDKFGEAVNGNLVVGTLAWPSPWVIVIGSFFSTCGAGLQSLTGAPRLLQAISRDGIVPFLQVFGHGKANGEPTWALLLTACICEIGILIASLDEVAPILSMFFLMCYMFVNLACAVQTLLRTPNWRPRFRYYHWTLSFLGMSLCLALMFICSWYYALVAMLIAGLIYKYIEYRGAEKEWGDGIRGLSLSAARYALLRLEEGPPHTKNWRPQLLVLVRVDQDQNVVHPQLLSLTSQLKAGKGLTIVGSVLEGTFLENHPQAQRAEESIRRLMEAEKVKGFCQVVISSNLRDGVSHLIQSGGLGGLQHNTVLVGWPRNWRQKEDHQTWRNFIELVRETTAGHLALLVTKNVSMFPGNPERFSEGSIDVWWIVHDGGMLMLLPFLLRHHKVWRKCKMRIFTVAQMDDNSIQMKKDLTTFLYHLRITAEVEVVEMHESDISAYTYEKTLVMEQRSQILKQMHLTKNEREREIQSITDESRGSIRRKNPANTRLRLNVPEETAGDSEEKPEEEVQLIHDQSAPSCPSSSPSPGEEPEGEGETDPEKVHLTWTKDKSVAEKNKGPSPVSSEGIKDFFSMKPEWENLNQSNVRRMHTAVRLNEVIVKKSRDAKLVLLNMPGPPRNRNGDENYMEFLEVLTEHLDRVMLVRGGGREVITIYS

Another test in a line: PubChem AID 1714.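 Further: raw slope of fluorescence over initial fluorescence between 10 and 20 s after thallium.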 The note with it: HEK293-KCC2 + bumetanide/ouabain, thallium flux FluoZin2; at 10 µM; active compounds read high. The procedure, abridged:
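Assay system: HEK cells expressing the K-Cl cotransporter KCC2; buffer or medium: HBSS-HEPES plus ouabain 0.2 mM, bumetanide 2 mM; reagent: thallium stimulus; compound dosing: 10 µM single dose; timing: 48 min dye loading; signal: FluoZin2-AM (0.5 µM) fluorescence, 480 nm ex/540 nm em, 1 Hz kinetic imaging; replication: duplicates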

Test [2] addresses Solute carrier family 12 member 5 (Homo sapiens) (UniProt Q9H2X9). Kind of test: retest of KCC2 transport modulation, ouabain-free – cell-based, HEK293 KCC2, thallium flux, FluoZin2, secondary assay 2, confirmation (AID 1715;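 active means thallium flux slope more than 3 SD above or below the plate's solvent-only control mean, mostly below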;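 further: raw slope with 0.1% DMSO as baseline and bumetanide as block control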). The note with it: HEK293-KCC2, thallium flux FluoZin2 fluorescence; at 10 µM; actives lie on both sides; F/F0 rise rate, 10–20 s post-thallium.
Test [3] is described as follows: compound effects on native HEK Tl+ uptake – HEK cells, counterscreen 1, counter-screen for KCC2 modulator project, confirmation (AID 1716;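 active means thallium flux rate significantly above the same plate's solvent-only control wells, beyond their mean plus 3 SD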). The note with it: HEK293 parental cells, thallium flux FluoZin2, ouabain; at 10 µM; baseline-ratio fluorescence slope, 10–20 s after thallium. A general note: A counterscreen serves to expose hits that act by an unwanted route or on another target.

Test [4] concerns the target Solute carrier family 12 member 5 (Homo sapiens) (UniProt Q9H2X9). Kind of test: modulation of KCC2 thallium flux in HEK cells – cell-based, ouabain, retest, confirmation (AID 1717).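 Further: slope of initial-normalized fluorescence between seconds 10 and 20 after thallium.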 The note with it: HEK293-KCC2, thallium flux FluoZin2 fluorescence, at 10 µM, bidirectional: low = inhibitor, high = activator.
A short description of test [5]: native HEK Tl+ uptake effects, second counter-screen – HEK cells, counterscreen 2, counter-screen for KCC2 modulator project, confirmation (AID 1718;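 active means thallium flux slope above the same plate's solvent-control mean plus 3 SD in both duplicate wells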;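 further: run without ouabain in cells lacking the KCC2 cotransporter; slope of fluorescence scaled to its starting value between 10 and 20 s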). The conditions noted are these: HEK293 parental, thallium flux FluoZin-2 fluorescence slope; at 10 µM. The procedure, abridged:
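Test system: parental HEK cells / Reagent: thallium sulfate stimulus, 12 mM in buffer, pH 7.3 / Compound: single 10 µM final compound dose, 0.1% DMSO / Timing: overnight cell culture at 37 °C, 48 min dye loading, compound before thallium / Detection: FluoZin-2 fluorescence kinetics / Read-out: rate of F/F0 rise, 10–20 s after thallium addition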

`O=C(O)CCN(Cc1ccccc1)S(=O)(=O)c1c(Cl)cccc1Cl`: the normalised thallium flux (F/F0 slope) in test [1] was 0.00789. Also, the results for the normalized thallium flux (in “PubChem AID 1714”; in test [2]) were 0.00499 and 0.027 (active), respectively. Further, the thallium flux rate (normalised fluorescence) in test [3] is 0.00714. Further, in test [4], the raw Tl+ flux slope (below DMSO = inhibition, above = activation) was 0.012 (active). The thallium flux slope in test [5] is 0.0112.
As for `c1cncc(-c2nnc3n2C2(CCCCC2)Cc2ccccc2-3)c1`, the normalised thallium flux (F/F0 slope) in test [1] is 0.0161. Besides, the results for the normalized thallium flux (in “PubChem AID 1714”; in test [2]) were 0.00468 and 0.0275, respectively. Moreover, in test [3], the thallium flux rate (normalised fluorescence) was 0.00718. In addition, the raw Tl+ flux slope (below DMSO = inhibition, above = activation) in test [4] is 0.0153. For the same molecule, the thallium flux slope in test [5] was 0.00983.
Turning to `O=C(COC(=O)c1cc([N+](=O)[O-])ccc1NCc1ccccc1)NC1CCCCC1`, the normalised thallium flux (F/F0 slope) in test [1] was 0.00664. Moreover, the normalized thallium flux is 0.00478 in the test “PubChem AID 1714” and 0.0252 (active) in test [2]. Moreover, the thallium flux rate (normalised fluorescence) in test [3] was 0.00762. In addition, in test [4], the raw Tl+ flux slope (below DMSO = inhibition, above = activation) is 0.0168 (active). Besides, the thallium flux slope in test [5] was 0.0115.
In the case of `COc1cc(NC(=O)c2ccccc2NS(=O)(=O)c2ccc(Cl)s2)cc(OC)c1`, in test [1], the normalised thallium flux (F/F0 slope) was 0.00642. Further, the normalized thallium flux in “PubChem AID 1714” is 0.00732; in test [2], 0.0336. Also, in test [3], the thallium flux rate (normalised fluorescence) is 0.00377. The raw Tl+ flux slope (below DMSO = inhibition, above = activation) in test [4] was 0.0161 (active). For the same molecule, the thallium flux slope in test [5] is 0.0111.
Take `CN(C)c1nc(=Nc2cccc(Cl)c2)ss1`: in test [1], the normalised thallium flux (F/F0 slope) was 0.0466 (active). The normalized thallium flux is 0.104 (active) in “PubChem AID 1714” and 0.0563 (active) in test [2]. For the same molecule, the thallium flux rate (normalised fluorescence) in test [3] is 0.0721 (active). Moreover, the raw Tl+ flux slope (below DMSO = inhibition, above = activation) in test [4] was 0.0696 (active). Also, the thallium flux slope in test [5] was 0.0487 (active).
As for `O=C(Nc1nc2c(F)cc(F)cc2s1)C1COc2ccccc2O1` (centres undefined), in test [1], the normalised thallium flux (F/F0 slope) was 0.017 (active). Moreover, the normalized thallium flux in the test “PubChem AID 1714” was 0.0963 (active); in test [2], 0.0398. Besides, the thallium flux rate (normalised fluorescence) in test [3] was 0.0378 (active). Further, in test [4], the raw Tl+ flux slope (below DMSO = inhibition, above = activation) was 0.0383 (active). In test [5], the thallium flux slope was 0.0155 (active).
Turning to `Oc1c(C=Nc2cccc3nsnc23)ccc2ccccc12`, in test [1], the normalised thallium flux (F/F0 slope) was 0.00934. Moreover, the normalized thallium flux was 0.00749 in the test “PubChem AID 1714” and 0.0296 in test [2]. For the same molecule, in test [3], the thallium flux rate (normalised fluorescence) is 0.00781. Further, the raw Tl+ flux slope (below DMSO = inhibition, above = activation) in test [4] is 0.0438. In addition, the thallium flux slope in test [5] was 0.0106.
On to `Cc1cs/c(=N\N=C\c2ccc(O)cc2)n1Cc1ccco1`, for which the normalised thallium flux (F/F0 slope) in test [1] is 0.00586. For the same molecule, the normalized thallium flux is 0.00375 in “PubChem AID 1714” and 0.0253 (active) in test [2]. For the same molecule, in test [3], the thallium flux rate (normalised fluorescence) is 0.00654. For the same molecule, the raw Tl+ flux slope (below DMSO = inhibition, above = activation) in test [4] is 0.0162. In test [5], the thallium flux slope is 0.0101.
With `CCOC(=O)CSc1nnc(CNC(=O)c2cccs2)n1-c1ccccc1`, in test [1], the normalised thallium flux (F/F0 slope) is 0.00872. The figures for the normalized thallium flux (in the test “PubChem AID 1714”; in test [2]) were 0.00583 and 0.0307, respectively. In test [3], the thallium flux rate (normalised fluorescence) was 0.00776. Besides, in test [4], the raw Tl+ flux slope (below DMSO = inhibition, above = activation) was 0.0178. Also, the thallium flux slope in test [5] is 0.0106.
`COc1ccc(-c2nc(CS(=O)CC(=O)N3CCc4ccccc4C3)c(C)o2)cc1` (centres undefined): the normalised thallium flux (F/F0 slope) in test [1] was 0.00722. The normalized thallium flux is 0.00429 in the test “PubChem AID 1714” and 0.0225 (active) in test [2]. In test [3], the thallium flux rate (normalised fluorescence) is 0.00707. The raw Tl+ flux slope (below DMSO = inhibition, above = activation) in test [4] is 0.0124 (active). Besides, the thallium flux slope in test [5] is 0.00907.
For `CSc1sc(C(=O)NNC(=O)c2ccc(Cl)cc2)c2c1C=CCC2`, the normalised thallium flux (F/F0 slope) in test [1] was 0.0166 (active). The normalized thallium flux was 0.0484 (active) in the test “PubChem AID 1714” and 0.0343 in test [2]. Also, the thallium flux rate (normalised fluorescence) in test [3] is 0.0305 (active). Moreover, the raw Tl+ flux slope (below DMSO = inhibition, above = activation) in test [4] was 0.0333 (active). Besides, in test [5], the thallium flux slope was 0.0136 (active).
Take `CC/S(CC1CC1(Cl)Cl)=N\S(=O)(=O)c1ccc(C)cc1` (centres undefined): the normalised thallium flux (F/F0 slope) in test [1] was 0.0104. Also, the normalized thallium flux in “PubChem AID 1714” was 0.00604; in test [2], 0.0348. In addition, the thallium flux rate (normalised fluorescence) in test [3] was 0.00744. The raw Tl+ flux slope (below DMSO = inhibition, above = activation) in test [4] was 0.0213. Moreover, the thallium flux slope in test [5] is 0.0107.
Turning to `O=C(Nc1nnc(C2COc3ccccc3O2)o1)c1ccc(F)cc1` (centres undefined), the normalised thallium flux (F/F0 slope) in test [1] is 0.0197 (active). The normalized thallium flux is 0.06 (active) in “PubChem AID 1714” and 0.032 in test [2]. Moreover, the thallium flux rate (normalised fluorescence) in test [3] is 0.0287 (active). The raw Tl+ flux slope (below DMSO = inhibition, above = activation) in test [4] was 0.0495 (active). Also, the thallium flux slope in test [5] was 0.0126 (active).
For `Cc1nc(SCC(=O)N2CCc3ccccc3C2)c2c(C)c(C)sc2n1`, the normalised thallium flux (F/F0 slope) in test [1] is 0.0151. Further, the figures for the normalized thallium flux (in the test “PubChem AID 1714”; in test [2]) were 0.00522 and 0.0244 (active), respectively. Besides, the thallium flux rate (normalised fluorescence) in test [3] is 0.00764. In addition, the raw Tl+ flux slope (below DMSO = inhibition, above = activation) in test [4] was 0.0144. In addition, in test [5], the thallium flux slope was 0.0108.
For `CCCn1c(=S)[nH]c2ccc(C(F)(F)F)cc21`, the normalised thallium flux (F/F0 slope) in test [1] was 0.00727. For the same molecule, the normalized thallium flux is 0.0987 (active) in the test “PubChem AID 1714” and 0.0617 (active) in test [2]. Also, the thallium flux rate (normalised fluorescence) in test [3] is 0.0842 (active). The raw Tl+ flux slope (below DMSO = inhibition, above = activation) in test [4] was 0.0775 (active). In addition, in test [5], the thallium flux slope is 0.0576 (active).
As for `CCc1c(SCCC(=O)O)nc2ccccc2c1C`, in test [1], the normalised thallium flux (F/F0 slope) was 0.00619. The normalized thallium flux was 0.00439 in “PubChem AID 1714” and 0.0283 in test [2]. In addition, the thallium flux rate (normalised fluorescence) in test [3] is 0.00913 (active). Besides, in test [4], the raw Tl+ flux slope (below DMSO = inhibition, above = activation) is 0.0166. The thallium flux slope in test [5] is 0.0104.
With `C/C(=N\NC(=S)Nc1ccc(C)cc1)c1cc2ccccc2o1`, the normalised thallium flux (F/F0 slope) in test [1] was 0.00692. The normalized thallium flux in the test “PubChem AID 1714” was 0.0677 (active); in test [2], 0.0558 (active). In addition, the thallium flux rate (normalised fluorescence) in test [3] was 0.0375 (active). Moreover, the raw Tl+ flux slope (below DMSO = inhibition, above = activation) in test [4] is 0.0575 (active). Besides, the thallium flux slope in test [5] was 0.0352 (active).
On to `COc1ccc(C(=O)NC2(C(F)(F)F)NC(=O)N(CCCc3ccccc3)C2=O)c(OC)c1OC` (centres undefined), for which the normalised thallium flux (F/F0 slope) in test [1] was 0.00692. In addition, the normalized thallium flux in “PubChem AID 1714” was 0.00586; in test [2], 0.0307. Moreover, the thallium flux rate (normalised fluorescence) in test [3] was 0.00683. In addition, the raw Tl+ flux slope (below DMSO = inhibition, above = activation) in test [4] is 0.0134 (active). Moreover, the thallium flux slope in test [5] is 0.0109.
Take `COc1ccc2[nH]c(=S)cc(C)c2c1`: the normalised thallium flux (F/F0 slope) in test [1] is 0.00897. Further, the normalized thallium flux in “PubChem AID 1714” is 0.0111 (active); in test [2], 0.0317. In addition, the thallium flux rate (normalised fluorescence) in test [3] is 0.0146 (active). Also, the raw Tl+ flux slope (below DMSO = inhibition, above = activation) in test [4] is 0.0267. Besides, in test [5], the thallium flux slope was 0.0122 (active).
